From ChEMBL document CHEMBL5257120 (Bioorg Med Chem, 2023)
Active and inactive are the calls of the source. The calls are words filed in the database; no cut-off is given here.

What was measured:
MDA-MB-231 [1] = experiment: Cytotoxicity against human MDA-MB-231 cells incubated for 72 hrs by Sulphorhodamine assay; assay type: functional, cell-based; settings: MDA-MB-231, 72 h
MCF7 = experiment: Cytotoxicity against human MCF7 cells incubated for 72 hrs by Sulphorhodamine assay; assay type: functional, cell-based; settings: MCF7, 72 h
[2] = Selectivity index, ratio of IC50 for african green monkey Vero cells to IC50 for human K562 cells; assay type: toxicity; settings: Vero cells versus K562 cells, read-out: Ratio IC50
[3] = Cytotoxicity against african green monkey Vero cells incubated for 72 hrs by Sulphorhodamine assay; assay type: toxicity, cell-based; settings: African green monkey (Chlorocebus sabaeus)
K562 [4] = experiment: Cytotoxicity against human K562 cells incubated for 72 hrs by Sulphorhodamine assay; assay type: functional, cell-based; settings: K562, 72 h
Homo sapiens = species: Homo sapiens; experiment: Selectivity ratio, ratio of inhibition of HDAC in human HeLa nuclear extract assessed as residual activity to inhibition of human recombinant HDAC6 assessed as residual activity
Procedure, shortened: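 Compounds at 20 μM tested by fluorometric assay on HeLa nuclear extract (class I/II HDACs) and on human recombinant HDAC6. Residual activity is expressed relative to untreated control. Selectivity is the ratio of PanHDAC to HDAC6 residual activity: ≥7 high, 2.5–6.9 moderate, <2.5 low.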

[5] = Antiinflammatory activity in mouse peritoneal macrophage assessed as reduction in LPS-induced TNFalpha production at 10 ug/ml; assay type: functional; settings: dose 10 µg/ml
MDA-MB-231 [6] = experiment: Induction of cell cycle arrest in human MDA-MB-231 cells assessed as S phase arrest at 1.625 to 6.5 uM incubated for 24 hrs by propidium iodide staining based method; assay type: functional; settings: dose 1.625-6.5 µM
[7] = Antiinflammatory activity in mouse peritoneal macrophage assessed as reduction in LPS-induced TNFalpha production at 1 ug/ml; assay type: functional; settings: dose 1 µg/ml
K562 [8] = experiment: Induction of cell cycle arrest in human K562 cells assessed as S phase arrest at 1.625 to 6.5 uM incubated for 24 hrs by propidium iodide staining based method; assay type: functional; settings: dose 1.625-6.5 µM
[9] = Antiinflammatory activity in mouse peritoneal macrophage assessed as reduction in LPS-induced IL6 production at 10 ug/ml; assay type: functional; settings: dose 10 µg/ml
Tubulin (Homo sapiens) [10] = target: T1, Tubulin (Homo sapiens) (UniProt P68371+Q9H4B7+P0DPH7+P68366+Q13509+Q71U36+P04350+Q3ZCM7+P07437+P68363+Q9BQE3+Q6PEY2+Q13885+Q9BVA1+Q9BUF5); experiment: Induction of microtubule stabilization (unknown origin) at 1 to 5 uM; assay type: protein-complex assay; settings: dose 1-5 µM
[11] = Antiinflammatory activity in mouse peritoneal macrophage assessed as inhibition of LPS-induced TNFalpha production at 1 ug/ml relative to control; assay type: functional; design: scale not given: the % may be the effect or the level left; settings: dose 1 µg/ml
[12] = Antiinflammatory activity in mouse peritoneal macrophage assessed as inhibition of LPS-induced TNFalpha production at 10 ug/ml relative to control; assay type: functional; design: scale not given: the % may be the effect or the level left; settings: dose 10 µg/ml
[13] = Antiinflammatory activity in mouse peritoneal macrophage assessed as inhibition of LPS-induced IL6 production at 10 ug/ml relative to control; assay type: functional; design: scale not given: the % may be the effect or the level left; settings: dose 10 µg/ml
[14] = Antiinflammatory activity in mouse peritoneal macrophage assessed as reduction in LPS-induced IL6 production at 1 ug/ml; assay type: functional; settings: dose 1 µg/ml
[15] = Antiinflammatory activity in mouse peritoneal macrophage assessed as inhibition of LPS-induced IL6 production at 1 ug/ml relative to control; assay type: functional; design: scale not given: the % may be the effect or the level left; settings: dose 1 µg/ml
Tubulin (Homo sapiens) [16] = target: T1, Tubulin (Homo sapiens); experiment: Induction of microtubule stabilization in human HeLa cells assessed as effect on cellular cytoskeletal network of tubulin at 5 to 10 uM incubated for 4 hrs by Alexa Fluor 488 staining based confocal microscopic analysis; assay type: cell-based; settings: dose 5-10 µM
Procedure, shortened: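 HeLa cells treated for 4 h at 5 and 10 μM. Microtubules immunostained with Alexa Fluor 488-conjugated anti-β-tubulin and imaged by confocal microscopy with a 60× Plan Apochromat objective. References: paclitaxel 5 nM, podophyllotoxin 5 μM.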

Tubulin (Homo sapiens) [17] = target: T1, Tubulin (Homo sapiens); experiment: Induction of microtubule stabilization (unknown origin) at 5 uM; assay type: protein-complex assay
MDA-MB-231 [18] = experiment: Induction of cell cycle arrest in human MDA-MB-231 cells assessed as S phase arrest at 0.285 to 1.14 uM incubated for 24 hrs by propidium iodide staining based method; assay type: functional; settings: dose 0.285-1.14 µM

| Compound | Ratio (Homo sapiens) | IC50 (MDA-MB-231 [1]) [µM] | IC50 (MCF7) [µM] | selectivity ratio [2] | IC50 at 72 h [3] [µM] | IC50 (K562 [4]) [µM] | also measured |
| --- | --- | --- | --- | --- | --- | --- | --- |
| COc1ccc2c(c1)CC(Cc1ccc(CCC(=O)NO)cc1)C2=O (stereo not drawn) |  | > 100 | 93.9 | 1.85 | 114 | 61.8 |  |
| COc1cc2c(cc1OC)C(=O)C(Cc1ccc(C(=O)NO)cc1)C2 (stereo not drawn) |  | > 100 | > 100 |  | 193 | > 100 |  |
| COc1ccc2c(c1)CC(Cc1ccc(C(=O)NO)cc1)C2=O (stereo not drawn) |  | 28.8 | 55.2 | 2.99 | 55.5 | 18.6 |  |
| COc1cc([C@@H]2c3cc4c(cc3[C@H](O)[C@H]3COC(=O)[C@H]23)OCO4)cc(OC)c1OC [PODOFILOX] |  | 20.2 | 10 |  |  | 18.4 |  |
| CC/C(=C(\c1ccccc1)c1ccc(OCCN(C)C)cc1)c1ccccc1 [TAMOXIFEN] |  | 18.5 |  |  | 36.2 |  |  |
| CC(=O)O[C@H]1C(=O)[C@@]2(C)[C@H]([C@H](OC(=O)c3ccccc3)[C@]3(O)C[C@H](OC(=O)[C@H](O)[C@@H](NC(=O)c4ccccc4)c4ccccc4)C(C)=C1C3(C)C)[C@]1(OC(C)=O)CO[C@@H]1C[C@@H]2O |  |  |  |  |  |  | Activity (Tubulin (Homo sapiens) [17]): Active |
| C[C@@H]1C[C@H]2[C@@H]3CCC4=CC(=O)C=C[C@]4(C)[C@@]3(F)[C@@H](O)C[C@]2(C)[C@@]1(O)C(=O)CO [DEXAMETHASONE] |  |  |  |  |  |  | Activity [7]: 581.27 pg/mL; Activity [11]: 52.82%; Activity [14]: 1792.75 pg/mL; Activity [15]: 40.5% |
| COc1cccc2c1C(=O)c1c(O)c3c(c(O)c1C2=O)C[C@@](O)(C(=O)CO)C[C@@H]3O[C@H]1C[C@H](N)[C@H](O)[C@H](C)O1 [DOXORUBICIN] |  | 0.57 |  |  | 1.87 | 5.23 | Activity (MDA-MB-231 [18]): Active |
| CN1CCc2c(c3ccccc3n2Cc2ccc(C(=O)NO)cc2)C1 [TUBASTATIN A] |  |  |  |  |  | 2.07 |  |
| COc1cc2c(cc1OC)C(=O)C(Cc1ccc(CCC(=O)NO)cc1)C2 (stereo not drawn) |  | 32.6 | 51.7 | 1.6 | 48.7 | 30.4 |  |

Continued, in another order:

| Ratio (Homo sapiens) | Compound | IC50 (MDA-MB-231 [1]) [µM] | IC50 (MCF7) [µM] | selectivity ratio [2] | IC50 at 72 h [3] [µM] | IC50 (K562 [4]) [µM] | also measured |
| --- | --- | --- | --- | --- | --- | --- | --- |
| > 7 | COc1cc(C2c3c(cc(OC)c(OC)c3OC)C(=O)C2Cc2ccc(C(=O)NO)cc2)cc(OC)c1OC (stereo not drawn) | > 100 | 87.5 | 2.5 | 91.8 | 36.8 |  |
| > 7 | COc1ccc2c(c1)C/C(=C/c1ccc(C(=O)NOCc3ccccc3)cc1)C2=O |  |  |  |  |  |  |
| inactive | COc1cc(C2/C(=C/c3ccc(C(=O)NO)cc3)C(=O)c3cc(OC)c(OC)c(OC)c32)cc(OC)c1OC (stereo not drawn) | > 100 | 60.1 | 1.51 | 72.2 | 47.7 |  |
| > 7 | COc1cc(C2/C(=C/c3ccc(OCCCC(=O)NO)cc3)C(=O)c3cc(OC)c(OC)c(OC)c32)cc(OC)c1OC (stereo not drawn) | 3.25 | 49.7 | 28.4 | 47.2 | 1.66 | Activity [5]: 1046.79 pg/mL; Activity (MDA-MB-231 [6]): Active; Activity [7]: 1180.12 pg/mL; Activity (K562 [8]): Active; Activity [9]: 2648.31 pg/mL; Activity (Tubulin (Homo sapiens) [10]): Active; Activity [11]: 12.34%; Activity [12]: 15.04%; Activity [13]: 12.11%; Activity [14]: 2730.53 pg/mL; Activity [15]: 9.38%; Activity (Tubulin (Homo sapiens) [16]): Active |
| 2.5 | COc1cc2c(cc1OC)C(=O)/C(=C\c1ccc(/C=C/C(=O)NOCc3ccccc3)cc1)C2 |  |  |  |  |  |  |
| inactive | COc1cc2c(cc1OC)C(=O)/C(=C\c1ccc(/C=C/C(=O)NO)cc1)C2 | > 100 | > 100 | > 1 | 129 | > 100 |  |
| > 7 | COc1cc2c(cc1OC)C(=O)/C(=C\c1ccc(C(=O)NO)cc1)C2 | > 100 | > 100 | 1.88 | 88.4 | 46.9 |  |
| > 7 | COc1cc2c(cc1OC)C(=O)/C(=C\c1ccc(C(=O)NOCc3ccccc3)cc1)C2 |  |  |  |  |  |  |
| 2.5 | COc1cc(C2c3c(cc(OC)c(OC)c3OC)C(=O)C2Cc2ccc(CCC(=O)NO)cc2)cc(OC)c1OC (stereo not drawn) | 20.7 | 52.3 | 1.47 | 76.2 | 51.9 |  |
| > 7 | COc1ccc2c(c1)C/C(=C/c1ccc(/C=C/C(=O)NO)cc1)C2=O | > 100 | 97.5 | ≤ 1 | 100 | > 100 |  |
| 2.5 | COc1ccc2c(c1)C/C(=C/c1ccc(/C=C/C(=O)NOCc3ccccc3)cc1)C2=O |  |  |  |  |  |  |
| inactive | COc1cc(C2/C(=C/c3ccc(/C=C/C(=O)NOC(C)=O)cc3)C(=O)c3cc(OC)c(OC)c(OC)c32)cc(OC)c1OC (stereo not drawn) | 19.1 | 75 | 2.01 | 47.5 | 23.6 |  |
